Key:
[1] = tested on: HeLa; assay: Cytotoxicity against human HeLa cells expressing telomerase after 96 hrs by MTT assay; type: functional, cell-based
In short: (§1)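 Cells grown in DMEM with 10% heat-inactivated FCS, penicillin/streptomycin, 37 °C, 5% CO2. Plated at 10000 cells/well and left overnight, then exposed to eight serial dilutions in triplicate for 96 h. MTT added to 0.8 mg/mL final for 2 h, formazan dissolved in DMSO, absorbance read at 540 nm. IC50 from sigmoidal dose-response fits.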

[2] = target: DNA polymerase I, thermostable (Thermus aquaticus, UniProt P19821); assay: Inhibition of Taq polymerase
In short: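 PCR with 2.5 ng pBR322 template and primers Tup/Tdown (0.5 µM) amplifying plasmid bases 906-1064. Compounds tested from 20 nM to 40 µM. Run 25 cycles of 94 °C, 65 °C and 72 °C (30 s each). Products resolved on 2% agarose in TBE and stained with ethidium bromide.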

[3] = species: Homo sapiens; assay: Binding affinity to human telomeric DNA sequence assessed as stabilization of G-quadruplex at 10 uM by thermal denaturation
In short: (§2)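 Fluorescence melting in a LightCycler of 0.25 µM telomeric oligonucleotide HTS (5'-FAM, 3'-methyl red) in LiP buffer (10 mM LiOH, 50 mM KCl, pH 7.4 with H3PO4). Samples were denatured at 95 °C for 5 min, then cooled and reheated at 0.5 °C/min in 1 °C steps with 2 min equilibration per step. Excitation 488 nm, emission 520 nm. ΔTm was taken relative to ligand-free DNA.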

[4] = Cytotoxicity against human 293T cells expressing telomerase after 96 hrs by MTT assay; type: cell-based; conditions: HEK-293T; in short: as §1
[5] = target: Telomerase reverse transcriptase (Homo sapiens, UniProt O14746); assay: Inhibition of telomerase in human JR8 cells by TRAP assay; type: cell-based
In short: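 Telomerase source was a CHAPS lysate of exponentially growing JR8 cells (500 ng protein per reaction). Elongation 30 min at 30 °C, then 30 PCR cycles. Products run on 10% PAGE with phosphorimager read-out, in triplicate. Drug levels kept below those inhibiting Taq.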

[6] = species: Homo sapiens; assay: Binding affinity to human telomeric DNA sequence assessed as stabilization of G-quadruplex at 1 uM by thermal denaturation; in short: as §2

Chain of DNA polymerase I, thermostable (P19821 whole entry): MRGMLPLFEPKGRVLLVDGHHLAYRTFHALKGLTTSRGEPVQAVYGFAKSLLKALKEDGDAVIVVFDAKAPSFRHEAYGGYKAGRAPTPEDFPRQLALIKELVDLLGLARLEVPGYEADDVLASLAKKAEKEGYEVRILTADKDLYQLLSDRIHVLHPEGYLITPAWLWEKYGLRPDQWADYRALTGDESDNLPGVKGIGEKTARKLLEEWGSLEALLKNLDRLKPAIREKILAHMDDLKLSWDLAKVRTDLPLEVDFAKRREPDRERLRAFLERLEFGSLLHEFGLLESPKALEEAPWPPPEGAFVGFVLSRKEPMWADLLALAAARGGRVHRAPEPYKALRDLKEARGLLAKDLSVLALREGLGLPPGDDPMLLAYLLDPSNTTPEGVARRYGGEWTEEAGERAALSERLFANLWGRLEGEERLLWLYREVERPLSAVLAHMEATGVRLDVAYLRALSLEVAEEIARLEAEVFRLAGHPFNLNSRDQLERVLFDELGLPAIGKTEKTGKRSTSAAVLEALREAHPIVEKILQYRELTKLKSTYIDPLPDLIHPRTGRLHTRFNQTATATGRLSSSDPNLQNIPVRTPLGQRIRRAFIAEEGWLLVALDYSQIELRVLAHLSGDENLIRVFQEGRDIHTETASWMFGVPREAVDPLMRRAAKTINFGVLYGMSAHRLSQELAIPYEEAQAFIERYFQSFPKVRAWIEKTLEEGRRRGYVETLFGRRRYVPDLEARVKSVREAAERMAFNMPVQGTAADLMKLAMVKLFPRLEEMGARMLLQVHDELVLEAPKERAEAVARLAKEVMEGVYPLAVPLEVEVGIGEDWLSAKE
Chain of Telomerase reverse transcriptase (O14746 whole entry): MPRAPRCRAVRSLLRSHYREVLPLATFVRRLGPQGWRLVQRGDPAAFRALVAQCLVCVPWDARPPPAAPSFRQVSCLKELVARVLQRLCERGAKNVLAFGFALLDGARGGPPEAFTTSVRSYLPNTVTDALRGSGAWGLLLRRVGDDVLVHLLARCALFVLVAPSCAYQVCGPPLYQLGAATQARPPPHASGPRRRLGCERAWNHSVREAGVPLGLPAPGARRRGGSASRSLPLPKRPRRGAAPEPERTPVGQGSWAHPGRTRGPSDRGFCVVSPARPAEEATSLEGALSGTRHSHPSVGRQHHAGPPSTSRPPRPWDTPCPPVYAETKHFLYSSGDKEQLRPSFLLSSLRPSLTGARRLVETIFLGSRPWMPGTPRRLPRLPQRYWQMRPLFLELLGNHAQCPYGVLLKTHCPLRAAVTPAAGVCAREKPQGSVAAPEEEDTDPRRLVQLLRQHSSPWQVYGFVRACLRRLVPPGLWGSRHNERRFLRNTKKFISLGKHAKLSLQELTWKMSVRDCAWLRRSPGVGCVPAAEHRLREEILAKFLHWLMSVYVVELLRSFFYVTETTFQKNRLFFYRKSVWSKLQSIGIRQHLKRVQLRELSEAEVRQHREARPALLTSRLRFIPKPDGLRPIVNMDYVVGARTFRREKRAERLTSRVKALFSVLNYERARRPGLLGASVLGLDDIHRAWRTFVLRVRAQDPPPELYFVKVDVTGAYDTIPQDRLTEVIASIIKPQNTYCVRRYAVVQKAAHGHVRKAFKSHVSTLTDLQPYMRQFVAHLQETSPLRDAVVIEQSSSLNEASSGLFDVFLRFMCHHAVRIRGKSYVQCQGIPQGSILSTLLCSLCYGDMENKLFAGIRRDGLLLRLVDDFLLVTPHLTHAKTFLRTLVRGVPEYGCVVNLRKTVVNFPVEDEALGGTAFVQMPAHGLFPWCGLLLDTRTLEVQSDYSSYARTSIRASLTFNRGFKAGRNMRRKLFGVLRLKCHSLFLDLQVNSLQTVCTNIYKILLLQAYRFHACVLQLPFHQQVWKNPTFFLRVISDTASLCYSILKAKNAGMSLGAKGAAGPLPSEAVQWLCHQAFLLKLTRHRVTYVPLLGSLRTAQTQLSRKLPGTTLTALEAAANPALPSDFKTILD

Row | SMILES | IC50 [1] | EC50 [2] | ΔTm [3] | IC50 [4] | EC50 [5] | ΔTm [6]
1 | NCCCC[C@H](N)C(=O)NCCC(=O)Nc1ccc2c(c1)C(=O)c1cc(NC(=O)CCNC(=O)[C@@H](N)CCCCN)ccc1C2=O | > 100 µM | 2.5 µM | 17 °C | > 100 µM | 1.5 µM | 3 °C
2 | N=C(N)NCCC[C@H](N)C(=O)NCCNC(=O)c1ccc2c(c1)C(=O)c1ccc(C(=O)NCCNC(=O)[C@@H](N)CCCNC(=N)N)cc1C2=O | 85 µM | 10 µM | 16.4 °C | > 100 µM | 1.5 µM | 5.2 °C
3 | NCC(=O)NCC(=O)Nc1ccc2c(c1)C(=O)c1ccc(NC(=O)CNC(=O)CN)cc1C2=O | 39 µM | > 40 µM | 8.6 °C | > 100 µM | 5 µM | 0.4 °C
4 | NCCC(=O)Nc1ccc2c(c1)C(=O)c1ccc(NC(=O)CCN)cc1C2=O | > 100 µM | > 40 µM | 18.1 °C | > 100 µM | 1.25 µM | 9.1 °C
5 | C[C@H](N)C(=O)NCCC(=O)Nc1ccc2c(c1)C(=O)c1cc(NC(=O)CCNC(=O)[C@H](C)N)ccc1C2=O | 64 µM | > 40 µM | 9 °C | > 100 µM | 15 µM | 0.3 °C
6 | O=C(CNC(=O)[C@@H]1CCCN1)Nc1ccc2c(c1)C(=O)c1ccc(NC(=O)CNC(=O)[C@@H]3CCCN3)cc1C2=O | 33 µM | > 40 µM | 15.6 °C | > 100 µM | 10 µM | 6.1 °C
7 | N=C(N)NCCC[C@H](N)C(=O)NCCC(=O)Nc1ccc2c(c1)C(=O)c1ccc(NC(=O)CCNC(=O)[C@@H](N)CCCNC(=N)N)cc1C2=O | 100 µM | – | 25 °C | > 100 µM | – | 4.8 °C
8 | NCCCC[C@H](N)C(=O)NCCNC(=O)c1ccc2c(c1)C(=O)c1ccc(C(=O)NCCNC(=O)[C@@H](N)CCCCN)cc1C2=O | 100 µM | 10 µM | 15.9 °C | > 100 µM | 0.8 µM | 7.9 °C
9 | N[C@@H](Cc1ccccc1)C(=O)NCCC(=O)Nc1ccc2c(c1)C(=O)c1ccc(NC(=O)CCNC(=O)[C@@H](N)Cc3ccccc3)cc1C2=O | – | > 40 µM | 4.3 °C | – | > 40 µM | 0.5 °C
10 | N[C@@H](Cc1ccccc1)C(=O)NCCC(=O)Nc1ccc2c(c1)C(=O)c1cc(NC(=O)CCNC(=O)[C@@H](N)Cc3ccccc3)ccc1C2=O | – | > 40 µM | 7 °C | – | > 40 µM | 0.3 °C
11 | CC(C)C[C@H](N)C(=O)NCC(=O)Nc1ccc2c(c1)C(=O)c1ccc(NC(=O)CNC(=O)[C@@H](N)CC(C)C)cc1C2=O | – | > 40 µM | 3.8 °C | – | > 40 µM | 0.7 °C
12 | NCC(=O)Nc1ccc2c(c1)C(=O)c1ccc(NC(=O)CN)cc1C2=O | 76 µM | > 40 µM | 3.6 °C | > 100 µM | 25 µM | 0.1 °C
13 | CC(C)C[C@H](N)C(=O)NCCNC(=O)c1ccc2c(c1)C(=O)c1cc(C(=O)NCCNC(=O)[C@@H](N)CC(C)C)ccc1C2=O | – | > 40 µM | 2.7 °C | – | > 40 µM | 0.3 °C
14 | NCCCC[C@H](N)C(=O)NCC(=O)Nc1ccc2c(c1)C(=O)c1ccc(NC(=O)CNC(=O)[C@@H](N)CCCCN)cc1C2=O | 27 µM | 5 µM | > 17 °C | 34 µM | 0.8 µM | 12 °C
15 | NCC(=O)NCCNC(=O)c1ccc2c(c1)C(=O)c1cc(C(=O)NCCNC(=O)CN)ccc1C2=O | – | > 40 µM | 3.3 °C | – | > 40 µM | 0.4 °C
16 | CC(C)C[C@H](N)C(=O)NCCNC(=O)c1ccc2c(c1)C(=O)c1ccc(C(=O)NCCNC(=O)[C@@H](N)CC(C)C)cc1C2=O | – | > 40 µM | 1.3 °C | – | > 40 µM | 0.2 °C
17 | N[C@@H](Cc1ccccc1)C(=O)NCCNC(=O)c1ccc2c(c1)C(=O)c1ccc(C(=O)NCCNC(=O)[C@@H](N)Cc3ccccc3)cc1C2=O | – | > 40 µM | 1.1 °C | – | > 40 µM | 0.2 °C
18 | N=C(N)NCCC[C@H](N)C(=O)NCC(=O)Nc1ccc2c(c1)C(=O)c1ccc(NC(=O)CNC(=O)[C@@H](N)CCCNC(=N)N)cc1C2=O | 89 µM | – | 22.9 °C | 86 µM | – | 9.8 °C
19 | CC(C)[C@H](N)C(=O)NCCC(=O)Nc1ccc2c(c1)C(=O)c1ccc(NC(=O)CCNC(=O)[C@@H](N)C(C)C)cc1C2=O | – | > 40 µM | 6 °C | – | > 40 µM | 0 °C
20 | CC[C@H](C)[C@H](N)C(=O)NCCC(=O)Nc1ccc2c(c1)C(=O)c1ccc(NC(=O)CCNC(=O)[C@@H](N)[C@@H](C)CC)cc1C2=O | – | > 40 µM | 5.7 °C | – | > 40 µM | 0 °C
21 | N[C@@H](CO)C(=O)NCCNC(=O)c1ccc2c(c1)C(=O)c1ccc(C(=O)NCCNC(=O)[C@@H](N)CO)cc1C2=O | – | > 40 µM | 2.5 °C | – | > 40 µM | 0.3 °C
22 | CC[C@H](C)[C@H](N)C(=O)NCCNC(=O)c1ccc2c(c1)C(=O)c1ccc(C(=O)NCCNC(=O)[C@@H](N)[C@@H](C)CC)cc1C2=O | – | > 40 µM | 1.1 °C | – | > 40 µM | 0.2 °C
23 | O=C1c2c(O)ccc(O)c2C(=O)c2c(NCCNCCO)ccc(NCCNCCO)c21 [MITOXANTRONE] | < 0.1 µM | – | – | < 0.1 µM | – | –
24 | NCCCC[C@H](N)C(=O)NCCC(=O)Nc1ccc2c(c1)C(=O)c1ccc(NC(=O)CCNC(=O)[C@@H](N)CCCCN)cc1C2=O | 100 µM | 10 µM | 17.2 °C | > 100 µM | 0.8 µM | 6.6 °C
25 | CC[C@H](C)[C@H](N)C(=O)NCC(=O)Nc1ccc2c(c1)C(=O)c1ccc(NC(=O)CNC(=O)[C@@H](N)[C@@H](C)CC)cc1C2=O | 18 µM | > 40 µM | 4.3 °C | 42 µM | 25 µM | 0.8 °C
26 | NCCC(=O)Nc1ccc2c(c1)C(=O)c1cc(NC(=O)CCN)ccc1C2=O | 57 µM | 10 µM | 23.4 °C | 79 µM | 1.2 µM | 11.3 °C
27 | C[C@@H](O)[C@H](N)C(=O)NCCNC(=O)c1ccc2c(c1)C(=O)c1cc(C(=O)NCCNC(=O)[C@@H](N)[C@@H](C)O)ccc1C2=O | – | > 40 µM | 3.2 °C | – | > 40 µM | 0.3 °C
28 | N[C@@H](Cc1ccccc1)C(=O)NCCNC(=O)c1ccc2c(c1)C(=O)c1cc(C(=O)NCCNC(=O)[C@@H](N)Cc3ccccc3)ccc1C2=O | – | > 40 µM | 1 °C | – | > 40 µM | 0.1 °C
29 | N=C(N)NCCC[C@H](N)C(=O)NCCNC(=O)c1ccc2c(c1)C(=O)c1cc(C(=O)NCCNC(=O)[C@@H](N)CCCNC(=N)N)ccc1C2=O | 35 µM | – | 16.2 °C | 85 µM | – | 5.1 °C

— ChEMBL document CHEMBL1140074, “Aminoacyl-anthraquinone conjugates as telomerase inhibitors: synthesis, biophysical and biological evaluation” (J Med Chem, 2008)
